# Efflux pump mplx = blocks antifungal efflux pumps in multiplex yeast assay; S. cerevisiae Candida pump triplex, Nile Red efflux; inhibition, % at 10 µM; actives 0.44% (n = 330,000);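 active means plate passing quality check with inhibition over a set limit, or well fluorescence over plate mean plus 4 SD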;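 further: Nile Red retained in pooled yeast measured as flow cytometry median fluorescence; higher means more Nile Red kept so more efflux inhibition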
# HGIII-sPLA2 inh = Blocks human group III sPLA2 activity | Q9NZ20 | QFRET BODIPY PC-A2 liposome hydrolysis, fluorescence | inhibition, % at 12.2 µM | actives 0.56% (n = 370,000);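 active means inhibition above mean plus 3 SD of compounds lying within the high and low control bounds, cut at about 19% in these data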
# Target sequence (Q9NZ20 whole entry, looked up): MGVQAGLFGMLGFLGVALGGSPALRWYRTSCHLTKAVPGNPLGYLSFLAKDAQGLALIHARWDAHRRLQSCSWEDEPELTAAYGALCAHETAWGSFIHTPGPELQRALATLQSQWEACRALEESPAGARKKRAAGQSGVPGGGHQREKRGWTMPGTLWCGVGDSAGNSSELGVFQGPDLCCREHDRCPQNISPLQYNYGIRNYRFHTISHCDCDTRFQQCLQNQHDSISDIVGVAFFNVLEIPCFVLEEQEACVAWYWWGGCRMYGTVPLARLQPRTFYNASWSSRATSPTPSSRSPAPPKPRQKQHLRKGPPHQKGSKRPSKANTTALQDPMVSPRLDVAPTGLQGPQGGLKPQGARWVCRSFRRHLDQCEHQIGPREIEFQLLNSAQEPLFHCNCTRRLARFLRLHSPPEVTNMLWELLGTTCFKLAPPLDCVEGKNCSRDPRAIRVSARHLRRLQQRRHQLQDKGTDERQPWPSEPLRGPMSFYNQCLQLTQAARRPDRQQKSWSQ
# TAG inh = reduces triacylglycerol accumulation in H9c2 cells; actives 0.66% (n = 230,000); Nile Red lipid (TAG) fluorescence; cells loaded with 200 µM oleic acid; AID 651582; inhibition, % at 12.5 µM;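 active means pattern-corrected inhibition of lipid staining of at least 50% with the nuclear-stain viability signal not falling by more than 50%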
# MT1-MMP act inh = inhibitors of human MT1-MMP activation. HT1080 RFP-PRO-GFP cells, GFP/RFP ratio fluorescence, overnight; percent of plate control window, DMSO zero. GFP/RFP ratio change, % at 20 µM. actives 0.061% (n = 360,000);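 active means GFP/RFP ratio change of at least 30% with cell ATP level not reduced by more than half and red fluorescence within 50% of control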
#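 system = RFP-PRO-GFP reporter HT1080 cells | dosing = 20 µM single dose, 1% DMSO | timing = overnight cell settling, then overnight compound exposure, 37 °C, 5% CO2 | read-out basis = GFP/RFP fluorescence ratio | controls = DMSO and RFP-L50D-GFP cell wells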
# sPLA2 confirm = human GIII-sPLA2 inhibition, confirmation | AID 743280 | inhibition, % at 12.2 µM | actives 34% (n = 2,000) | shares compounds with HGIII-sPLA2 inh | recombinant hGIII-sPLA2, BODIPY PC-A2 QFRET fluorescence;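 active means mean inhibition across triplicates above the hit cutoff set in the earlier primary screen, cut at about 19% in these data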
# 535nm interf = optically interferes with 535nm fluorescence in sPLA2 counter-screen; shares compounds with HGIII-sPLA2 inh; BODIPY FL product fluorescence interference, QFRET; inhibition, % at 12.2 µM; actives 8.5% (n = 2,000); AID 743282;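 active means average inhibition above the solvent-only control mean plus 3 SD, cut at about 6% in these data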
# 535nm interf DR = counter-screen for HGIII-sPLA2 inhibitors: 535nm fluorescence interference, dose response; IC50, µM; shares compounds with HGIII-sPLA2 inh; BODIPY FL product fluorescence interference, cell-free; 240 tested, under 10 active;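 active means IC50 at or below 10 µM; inactive means IC50 above 10 µM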
# A number is an active result; . = inactive; / = not tested or not shown; ! = repeats disagree. Compounds with a hit are over-represented: about 1.3% of the library has one in this group of screens.
SMILES,Efflux pump mplx,HGIII-sPLA2 inh,TAG inh,MT1-MMP act inh,sPLA2 confirm,535nm interf,others
O=C(Nc1cccs1)Nc1c(F)c(F)c(F)c(F)c1F,.,.,/,.,/,/,
NC(c1csc(Nc2ccc(C(=O)NCCCO)cn2)n1)C1CCCCC1 (configuration not stated),/,23,.,.,.,.,
CCC(=O)Nc1c(C(=O)N2CCN(c3ccccn3)CC2)cnn1-c1ccc(C)cc1,.,22,/,.,.,.,
CCN(C[C@H]1N[C@@](CC)(C(=O)OC)[C@H]2C(=O)N(Cc3ccccc3)C(=O)[C@@H]12)S(=O)(=O)c1ccc(-c2ccccc2)cc1,.,.,.,.,/,/,
CCc1ccc(OCCNc2cc(N3CCNC(C)C3)ccc2[N+](=O)[O-])cc1 (configuration not stated),.,26,.,.,.,.,
CC[C@H](C)[C@@H](CN[C@H](C)CNC)NCCC(c1ccccc1)c1ccccc1,.,26,/,.,.,.,
COCCN1C[C@@H](CO)O[C@@H](n2cnc3c(N4CCCC4)ncnc32)C1,/,20,.,.,.,.,
COc1ccc(C(C(=O)NC(C)(C)C)N(CCc2ccccc2)C(=O)CCC(=O)Nc2cc(C)on2)cc1 (configuration not stated),.,.,/,/,/,/,
Cc1cc(C(=O)NNC(=S)NC(C)c2ccccc2)c2ccccc2n1 (configuration not stated),.,24,/,.,29,.,535nm interf DR=.
CCN1C(=O)[C@H]2[C@@H](c3ccc(-c4cccc(Cl)c4)c(OC)c3)N3CCCC[C@@]3(C(=O)OC)[C@H]2C1=O,.,.,.,.,/,/,
COc1ccc(CCNC(=O)c2cnn3c(C(F)F)cc(C)nc23)cc1OC,.,20,.,.,.,.,
COc1ccc2[nH]c3c(c2c1)CCN[C@]31C(=O)Nc2ccccc21,/,.,/,/,/,/,
CCCCC(=O)NC(c1ccc(N(CC)CC)cc1)c1ccc2cccnc2c1O (configuration not stated),.,.,/,.,/,/,
O=C(OCc1ccccc1)[C@H](Cc1ccccc1)NC(=O)[C@@H]1CC=C[C@@H]2CCN(Cc3ccccc3)C(=O)[C@@H]21,/,.,/,/,/,/,
O=C1CCc2cc(S(=O)(=O)N3CCN(c4ccccc4Cl)CC3)ccc2N1,/,.,/,/,/,/,
CCSc1nnc([C@@H](NC(=O)OC(C)(C)C)C(C)C)o1,.,19,.,.,.,.,
CN(C)Cc1ccccc1Sc1ccc2c(c1)CCCC2,.,.,.,.,/,/,
CC(OC(=O)c1cccc(-n2cnnn2)c1)C(=O)Nc1cccc(Cl)c1 (configuration not stated),.,.,.,.,/,/,
COc1ccc(NC(=S)NC2CCCCC2)cn1,.,.,.,.,/,/,
CS(=O)(=O)Oc1ccc(/C=N/NC(=O)c2ccncc2)cc1,.,19,/,.,.,.,
Cc1ccn2c(Nc3ccccc3C)c(-c3ccccn3)nc2c1,.,21,.,.,30,.,535nm interf DR=.
CCN(C)C1CN(Cc2cn(Cc3cc(C)cc(C)c3)nn2)S(=O)(=O)C1 (configuration not stated),/,.,/,.,/,/,
Cc1ccc2nsnc2c1NC(=O)COc1ccccc1,.,.,.,.,/,/,
CCn1c(CSCc2ccc(Cl)cc2)n[nH]c1=S,.,19,.,.,26,.,
CN(Cc1ccccc1)c1ccc(C(CC(N)=O)NC(=O)c2ccccc2)cc1[N+](=O)[O-] (configuration not stated),.,.,.,.,/,/,
SMILES,Efflux pump mplx,HGIII-sPLA2 inh,TAG inh,MT1-MMP act inh,sPLA2 confirm,535nm interf,others
Cc1ccc(NC(=O)/C=C\C(=O)O)c([N+](=O)[O-])c1,.,21,/,.,.,.,
CN(C)c1ccc(Nc2ccc([N+](=O)[O-])cn2)cc1,.,39,/,.,44,6.5,
CCCCC(=O)Nc1ccc(C(=O)NNC(=S)NC(=O)c2ccco2)cc1,.,20,.,.,24,.,
COc1cc(C2Nc3cc(C)c(C)cc3NC3=C2C(=O)CC(C)(C)C3)ccc1OC(C)=O (configuration not stated),.,24,.,.,.,.,
CC(=O)Nc1ccc(NC(C)=C(C#N)C#N)cc1,.,20,/,.,.,.,
CC(C)(C)c1ccc(-c2csc(NNC3=NCCCCC3)n2)cc1,.,.,/,.,/,/,
CCCCC(=O)Nc1ccc(C(=O)NNC(=S)NC(=O)c2cccs2)cc1,.,24,/,.,28,.,535nm interf DR=.
NC(N)=NC(=S)Nc1ccc(Cl)cc1,.,21,/,.,.,.,
O=c1[nH]c(NCCO)nc2c1C1(CCCC1)Cc1ccccc1-2,.,.,.,.,/,/,
COc1ccc(N)c2c1C(=O)c1ccccc1C2=O,.,33,/,.,37,14,
CC(/C=C1\SC(=S)N(CCC(=O)Nc2ccc(O)cc2)C1=O)=C\c1ccccc1,.,19,.,.,.,.,
O=C(c1cc(O)c(O)c([N+](=O)[O-])c1)c1ccccc1F,.,29,.,.,.,.,
CCOC(=S)SCC(=O)Nc1nc(C)c(C)s1,.,19,.,.,.,.,
COc1ccc(OC)c(NC(=O)Nc2nc(C(N)CCc3ccccc3)cs2)c1 (configuration not stated),/,23,.,.,.,.,
CCOC(=O)c1[nH]c2ccccc2c1NC(=O)c1ccc(Br)o1,.,.,/,.,/,/,
CCC1=C(OC(=O)N(CC)CC)N2C(=O)OC(=NCC3CC3)[C@]2(Cc2ccccc2)[C@H]2C1=CC[C@H]1C(=O)N(C)C(=O)[C@H]12,.,.,.,.,/,/,
N=c1n(CCN2CCCCC2)c2ccccc2n1CC(O)c1ccco1 (configuration not stated),.,21,.,.,.,.,
Cc1cc(OCC(=O)OCC(=O)NCCN2C(=O)CSC2=O)ccc1Cl,.,.,.,.,/,/,
CC(C)n1c(-c2ccccc2F)n[nH]c1=S,.,.,/,.,/,/,
CN(C)c1ccc(NC(=O)Cn2cc3c(n2)CCCC3)cc1,.,21,.,.,.,.,
Cc1ccc(/C=C/c2onc(C)c2S(=O)(=O)N2CCC(C(=O)NC(C)(C)C)CC2)cc1,.,.,.,.,/,/,
C(#CC1=CCCCC1)CNCc1ccccc1,/,.,/,/,/,/,
COCCSc1nnc(-c2cccnc2)n1Cc1ccccc1,/,.,/,/,/,/,
COc1ccc(-c2cc(C(F)(F)F)nc(SCC(=O)NCc3cnn(C)c3C)n2)cc1OC,.,24,/,.,.,.,
Nc1ccc(NC(=O)c2cccs2)c(Cl)c1,.,22,/,.,.,.,
O=[N+]([O-])c1ccc(Cl)cc1N/N=C/c1ccncc1,.,20,.,.,.,.,
O=C(NNC(=S)NC(=O)c1cccs1)c1ccc(NC(=O)c2ccccc2)cc1,.,21,/,.,41,.,535nm interf DR=.
Cc1nn(C)cc1-c1n[nH]c(=S)n1-c1ccc(F)cc1,.,29,/,.,.,.,
CC(C)c1ccc(NC(=O)Nc2nc(C(C)N)cs2)cc1 (configuration not stated),/,.,.,.,/,/,
O=[N+]([O-])c1ccccc1/C=N/n1c(C2CCCCC2)n[nH]c1=S,.,20,/,.,28,.,535nm interf DR=.

# Screens: PubChem, several laboratories
